In general, MIC90 refers to the lowest concentration that inhibits either 90% of growth or 90% of the strains tested, depending on the study. Read a high MIC90 as lower susceptibility. The MIC is the lowest concentration that inhibits growth of the organism.

Values after ≈ are worked out from the molar mass of the structure shown. Active and inactive are the calls of the source. No cut-off for these calls is given here.

Experiment [1] has as its system Staphylococcus aureus. Briefly: Antimicrobial activity against clinical isolates of Staphylococcus aureus after 24 hrs by broth microdilution method.
The subject of experiment [2] is Staphylococcus aureus. Nature of the experiment: Antimicrobial activity against cutaneous methicillin sensitive Staphylococcus aureus isolate 175 expressing virulence gene system including PVL, bsaB and Agr genes after 24 hrs by broth microdilution method. Particulars: isolate 175, 24 h. Type of experiment: functional. The method, boiled down:
(§1)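 Clinical S. aureus isolates, first recovered from patient specimens on 5% sheep blood agar, tested by CLSI broth microdilution in cation-adjusted Mueller-Hinton broth. Initial inoculum 10^6 cfu/mL. After overnight incubation at 37 °C, MIC was read as the lowest concentration preventing visible growth. Overnight starter cultures were grown in TSB from frozen glycerol stocks.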

Experiment [3] has as its system Staphylococcus aureus. Briefly: Antimicrobial activity against invasive methicillin resistant Staphylococcus aureus isolate 186 expressing virulence gene system including PVL, bsaA and Agr genes after 24 hrs by broth microdilution method. The class given is functional. The note with it: isolate 186, 24 h. In outline: as §1
For orientation: Broth dilution looks for growth in wells or tubes with falling amounts of substance.

Experiment [4] relates to Staphylococcus aureus. Briefly: Antimicrobial activity against cutaneous methicillin sensitive Staphylococcus aureus isolate 109 expressing virulence gene system including PVL, bsaB and Agr genes after 24 hrs by broth microdilution method. Particulars: isolate 109, 24 h.
Experiment [5] concerns Staphylococcus aureus. Nature of the experiment: Antimicrobial activity against invasive methicillin resistant Staphylococcus aureus isolate 194 expressing virulence gene system including PVL, ACME, bsaB and Agr genes after 24 hrs by broth microdilution method. The class given is functional. Particulars: isolate 194, 24 h. In outline: as §1
The test system of experiment [6] is Staphylococcus aureus. Briefly: Antimicrobial activity against cutaneous methicillin resistant Staphylococcus aureus isolate 108 expressing virulence gene system including PVL, bsaA and Agr genes after 24 hrs by broth microdilution method. The class given is functional. The note with it: isolate 108, 24 h. The method, boiled down: as §1
The test system of experiment [7] is Staphylococcus aureus. Briefly: Antimicrobial activity against cutaneous methicillin resistant Staphylococcus aureus isolate 295 expressing virulence gene system bsaB and Agr genes after 24 hrs by broth microdilution method. Particulars: isolate 295, 24 h. The class given is functional. In outline: as §1
For experiment [8], the system named is Staphylococcus aureus. Briefly: Antimicrobial activity against cutaneous methicillin resistant Staphylococcus aureus isolate 107 expressing virulence gene system including PVL, ACME, bsaB and Agr genes after 24 hrs by broth microdilution method. The class given is functional. Particulars: isolate 107, 24 h. The method, boiled down: as §1
Experiment [9] deals with Staphylococcus aureus. Nature of the experiment: Antimicrobial activity against cutaneous methicillin resistant Staphylococcus aureus isolate 105 expressing virulence gene system including PVL, ACME, bsaB and Agr genes after 24 hrs by broth microdilution method. Type of experiment: functional. The note with it: isolate 105, 24 h. In outline:
as §1

The test system of experiment [10] is Staphylococcus aureus. Briefly: Antimicrobial activity against methicillin sensitive Staphylococcus aureus ATCC 25923 after 24 hrs by broth microdilution method. Type of experiment: functional. The method, boiled down:
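Overnight culture diluted 1:100 in trypticase soy broth with 0.5% D-glucose and 3% NaCl, grown at 37 °C to OD600 0.4, then diluted 1:10. Compounds in DMSO diluted in medium, tested at a concentration series (3-6 wells per concentration); vancomycin positive control. Incubated 24 h at 37 °C; inhibition from OD600 change versus compound-free control wells.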

Experiment [11] concerns Staphylococcus aureus. Briefly: Antimicrobial activity against cutaneous methicillin resistant Staphylococcus aureus isolate 106 expressing virulence gene system including PVL, ACME, bsaB and Agr genes after 24 hrs by broth microdilution method. The note with it: isolate 106, 24 h. Type of experiment: functional. The method, boiled down: as §1
In experiment [12] the test system is Staphylococcus aureus. Nature of the experiment: Antimicrobial activity against cutaneous methicillin resistant Staphylococcus aureus isolate 148 expressing virulence gene system including PVL, ACME, bsaB and Agr genes after 24 hrs by broth microdilution method. The note with it: isolate 148, 24 h. The class given is functional. In outline:
as §1

Experiment [13] deals with Staphylococcus aureus. Briefly: Antimicrobial activity against cutaneous methicillin resistant Staphylococcus aureus isolate 158 expressing virulence gene system including PVL, ACME, bsaB and Agr genes after 24 hrs by broth microdilution method. Type of experiment: functional. The note with it: isolate 158, 24 h. The method, boiled down: as §1
Experiment [14] deals with Staphylococcus aureus. Briefly: Antimicrobial activity against cutaneous methicillin resistant Staphylococcus aureus isolate 111 expressing virulence gene system including PVL, ACME, bsaB and Agr genes after 24 hrs by broth microdilution method. The class given is functional. The note with it: isolate 111, 24 h. The method, boiled down:
as §1

Turning to `C[C@@H]1CC[C@@H]2C(=CC[C@H](O)C2(C)C)[C@]1(C)Cc1c[nH]c2ccccc12` [POLYALTHENOL], the MIC90 against Staphylococcus aureus [1] is 4 µg/mL (≈ 11.9 µM). In addition, the MIC was found to be 4 µg/mL (≈ 11.9 µM) against Staphylococcus aureus [2]; 4 µg/mL (≈ 11.9 µM) in the experiment with Staphylococcus aureus [3]; 1 µg/mL (≈ 2.96 µM) against Staphylococcus aureus [4]; 2 µg/mL (≈ 5.93 µM) against Staphylococcus aureus [5]; 2 µg/mL (≈ 5.93 µM) with Staphylococcus aureus [6]; 4 µg/mL (≈ 11.9 µM) in the experiment on Staphylococcus aureus [7]. The MIC against Staphylococcus aureus [8] amounted to 1 µg/mL (≈ 2.96 µM); against Staphylococcus aureus [9], 1 µg/mL (≈ 2.96 µM); in the experiment with Staphylococcus aureus [10] (ATCC 25923, 24 h), 4 µg/mL (≈ 11.9 µM); in the experiment with Staphylococcus aureus [11], 2 µg/mL (≈ 5.93 µM); against Staphylococcus aureus [12] it was 2 µg/mL (≈ 5.93 µM); against Staphylococcus aureus [13], 4 µg/mL (≈ 11.9 µM). For the same compound, 2 µg/mL (≈ 5.93 µM) was the least that counted as inhibitory in the experiment with Staphylococcus aureus [14] (MIC).

In the case of `COC(=O)CC[C@@H]1C(=C(C)C)CC[C@@H](C)[C@@]1(C)Cc1c[nH]c2ccccc12`, in the experiment with Staphylococcus aureus [10], the MIC result was “inactive”.

The compound `CC(C)=C1CC[C@@H](C)[C@@](C)(Cc2c[nH]c3ccccc23)[C@@H]1CCCO` gave an MIC in the experiment with Staphylococcus aureus [10] (ATCC 25923, 24 h) of 19 µg/mL (≈ 56 µM).

In the experiment with Staphylococcus aureus [1], `C[C@@H]1CCC2=C3[C@H](C[C@H](O)C2(C)C)c2[nH]c4ccccc4c2C[C@@]31C` [PENTACYCLINDOLE] displayed an MIC90 of 8 µg/mL (≈ 23.8 µM). In addition, the MIC in the experiment with Staphylococcus aureus [2], in the experiment on Staphylococcus aureus [3], against Staphylococcus aureus [4], with Staphylococcus aureus [6], in the experiment on Staphylococcus aureus [8] and in the experiment with Staphylococcus aureus [9] was 8 µg/mL (≈ 23.8 µM) throughout. In addition, the MIC against Staphylococcus aureus [10] (ATCC 25923, 24 h) stood at 4 µg/mL (≈ 11.9 µM); in the experiment with Staphylococcus aureus [11] it was 8 µg/mL (≈ 23.8 µM); against Staphylococcus aureus [12], 8 µg/mL (≈ 23.8 µM); against Staphylococcus aureus [13] it was 8 µg/mL (≈ 23.8 µM); against Staphylococcus aureus [14], 8 µg/mL (≈ 23.8 µM).

(Values after ChEMBL document CHEMBL1157131, “Antibiotic indole sesquiterpene alkaloid from Greenwayodendron suaveolens with a new natural product framework” (2010).)
